Screening data deposited in PubChem BioAssay by several laboratories.
The full list was thinned out, with hits kept by preference.
PTEN del growth – growth suppression of PTEN-null HCT116, primary screen, cell-based, CellTiter-Glo. HCT116 PTEN-null viability, 60 h; stronger effect = lower value. viability, % at 10 µM. 1.2% of 140,000 active. AID 827, 2007;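 active = viability at or below a set limit, 4 SD under the median of all tested compounds, cut at about 3.7% in these data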;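 also: PTEN knockout HCT116 line with beta catenin targeted HCT116 as companion control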
HUVEC prolif 384 – inhibitors of HUVEC proliferation, primary screen, cell-based, 384-well | CellTiter-Glo luminescence, 72 h; stronger effect = lower value | viability, % at 10 µM (by protocol) | 1.1% of 86,000 active;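 active = viability at or below 30%; inactive = viability above 30%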;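 also: 100% = median luminescence of DMSO-only cell control wells on each plate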
HCT116 bCat-KO – primary screen for growth suppressors in beta-catenin knockout HCT116 cells (colon tumor, human) | viability, % at 10 µM | AID 818, 2007 | HCT116 beta-catenin knockout viability, CellTiter-Glo, 60 h; stronger effect = lower value | 1.5% of 140,000 active;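 active = viability at or under a set limit, the compound median less 4 SD, cut at about 6% in these data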;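 also: 0% = Hyamine 1622 control at 20 µM and 100% = untreated cell control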
Pyk2 oligo antag – antagonists of Pyk2 self-association, primary screen, Q293 cells, FERM NanoBiT luminescence, HTS; stronger effect = lower value; 0.83% of 99,000 active; Protein-tyrosine kinase 2-beta (Homo sapiens), Q14289; AID 1347419, 2020; z-score (the deposit names both 25 µM and 10 µM);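 active = Z-score of -3 or lower, scaled per plate to the spread of control and sample wells; inactive = z-score above -3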;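 also: negative z-score means lost luminescence so less FERM oligomerization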
Target sequence (Q14289 whole entry, looked up): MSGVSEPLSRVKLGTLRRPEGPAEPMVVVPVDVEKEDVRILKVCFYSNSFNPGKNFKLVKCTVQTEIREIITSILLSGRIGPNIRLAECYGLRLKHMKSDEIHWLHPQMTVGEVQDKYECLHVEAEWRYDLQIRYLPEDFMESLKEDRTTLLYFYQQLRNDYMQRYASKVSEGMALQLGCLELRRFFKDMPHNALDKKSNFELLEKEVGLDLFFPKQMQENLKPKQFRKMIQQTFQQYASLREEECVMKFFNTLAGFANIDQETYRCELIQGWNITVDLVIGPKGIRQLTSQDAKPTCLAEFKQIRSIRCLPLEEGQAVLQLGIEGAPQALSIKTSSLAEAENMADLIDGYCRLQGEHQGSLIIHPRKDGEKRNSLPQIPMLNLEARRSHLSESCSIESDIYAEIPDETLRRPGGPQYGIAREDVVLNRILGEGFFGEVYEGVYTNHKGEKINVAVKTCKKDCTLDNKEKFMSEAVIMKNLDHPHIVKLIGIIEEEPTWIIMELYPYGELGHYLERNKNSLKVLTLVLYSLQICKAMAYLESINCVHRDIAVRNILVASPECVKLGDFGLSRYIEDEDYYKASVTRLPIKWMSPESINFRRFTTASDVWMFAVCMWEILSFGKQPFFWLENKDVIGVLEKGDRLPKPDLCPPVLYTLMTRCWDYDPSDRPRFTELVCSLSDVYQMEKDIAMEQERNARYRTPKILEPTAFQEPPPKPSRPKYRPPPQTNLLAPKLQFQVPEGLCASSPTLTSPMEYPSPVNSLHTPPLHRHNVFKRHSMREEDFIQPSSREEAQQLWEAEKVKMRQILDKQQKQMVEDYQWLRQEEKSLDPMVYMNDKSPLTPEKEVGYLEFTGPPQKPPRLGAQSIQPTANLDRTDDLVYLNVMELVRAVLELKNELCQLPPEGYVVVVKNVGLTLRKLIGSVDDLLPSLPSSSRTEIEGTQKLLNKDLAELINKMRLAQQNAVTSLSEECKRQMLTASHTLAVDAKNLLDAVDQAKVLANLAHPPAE
Fibroblast inh – antiproliferative effect on LL 47 fibroblasts – human, LL 47 cells, CellTiter-Glo luminescence, primary screen; LL 47 human lung fibroblast viability, ATP luminescence; stronger effect = lower value; viability, % at 10 µM; 1.1% of 85,000 active;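 active = viability at or below 50% in the single dose screen; inactive = viability above 50%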;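 also: compound exposure lasted 72 h before the ATP readout; 100% = median luminescence of untreated cell-only wells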
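Material: human LL 47 lung fibroblast cells; quantity: 1,150 cells/well; medium: IMEM plus 15% FBS; doses: 0.1% DMSO in all compound wells; timing: overnight attachment after seeding, then 72 h compound exposure at 37 °C; detection: CellTiter-Glo luminescence; measure: % viability of median cell-only signal; controls: cell-only wells, no compound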
H69AR growth 86K – proliferation blockers of H69AR lung cancer cells, primary screen, cell-based, human, 86K library | 6% of 85,000 active | H69AR lung tumor viability, ATP luminescence, 72 h; stronger effect = lower value | viability, % at 10 µM;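 active = viability at or below 40%; inactive = viability above 40%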;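 also: multidrug resistant small cell line overexpressing MRP-1 efflux transporter; 100% = mean luminescence of untreated control wells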
* = called active by the depositor; x = not tested or not shown.

SMILES | PTEN del growth | HUVEC prolif 384 | HCT116 bCat-KO | Pyk2 oligo antag | Fibroblast inh | H69AR growth 86K
Nc1ccc2c(c1)C(=O)C(=O)c1ccccc1-2 | 1.1* | 3.1* | 1.0* | -4.09* | 2.1* | 0.2*
CCCC1(CCC)NC(=O)N(CC(=O)Nc2ccccc2OC)C1=O | 97.7 | 96.1 | 102.1 | -0.85 | 14.9* | 122.5
COc1cc(-c2nnc(COc3ccc4cc(Br)ccc4c3)o2)cc(OC)c1OC | 72.0 | 45.9 | 61.0 | -0.29 | x | 23.8*
CCOC(=O)C1=NN(c2ccccc2C)C2=NC(C)=C(C(=O)OC)C(c3cccc(OC)c3)N12 (stereo not drawn) | 94.4 | x | 93.0 | x | x | x
Cc1cccc(NC(=O)c2ccc(N(C)C3CCCCC3)c([N+](=O)[O-])c2)n1 | 52.1 | x | 61.9 | -2.35 | x | x
C=CCn1c(Cc2cccs2)nnc1SC/C=C/c1ccccc1 | 93.0 | 107.2 | 90.1 | -0.11 | 95.0 | 87.7
Cn1c(=O)c2c(SCC(=O)N3CCCc4ccccc43)nc(CC(C)(C)C)nc2n(C)c1=O | 4.4 | 88.5 | 4.8* | x | 80.1 | 29.7*
CCOC(=O)N1CCN(C(=O)C2CCC(CNS(=O)(=O)c3ccc(Cl)cc3)CC2)CC1 (stereo not drawn) | 104.4 | 96.6 | 104.2 | -0.41 | 97.0 | 82.3
O=C1NC(c2ccccc2)=C(c2nc3ccccc3s2)C(c2ccc(F)cc2)N1 (stereo not drawn) | 49.6 | 53.2 | 59.0 | -3.16* | 81.4 | 70.7
O=C(COc1ccc2c(c1)CCC2)NCc1ccc(Cl)cc1 | 99.3 | x | 99.3 | x | x | x
Cc1ccc(S(=O)(=O)CCC(=O)Nc2nc3c(s2)CCCC3)cc1 | 26.4 | 78.7 | 15.8 | -0.27 | 51.3 | 24.2*
COc1cccc(-c2nc(NCCN3CCOCC3)c3ccccc3n2)c1O | 41.7 | 68.3 | 38.3 | -1.4 | 78.7 | 8.3*
Cc1ccc(NC(=O)OCCN2CCN(Cc3ccccc3)CCC2=O)cc1 | 73.6 | x | 78.2 | x | x | x
CC(C)C(c1nnnn1C(C)(C)C)N1CCC(Cc2ccccc2)CC1 (stereo not drawn) | 83.2 | x | 76.5 | x | x | x
CC1CN(S(=O)(=O)c2cccc(C(=O)OCC(=O)Nc3ccc4c(c3)OCO4)c2)CC(C)O1 (stereo not drawn) | 77.3 | 84.8 | 80.7 | -0.98 | 99.0 | 1.0*
COc1ccc(NS(=O)(=O)c2ccc3c(c2)oc(=O)n3C)c(OC)c1 | 92.9 | 97.2 | 89.0 | x | 93.3 | 93.7
CCOc1ccc(OCc2ccc(C(=O)OCc3ccccn3)o2)cc1 | 103.2 | 92.3 | 97.9 | 0.44 | 100.6 | 99.0
Cc1cnc(C(=O)OCC(=O)c2csc(N3CCCCC3)n2)cn1 | 101.8 | 98.1 | 97.5 | 1.03 | 110.1 | 79.7
O=C(/C=C/c1ccccc1)c1ccc2c3c(cccc13)CC2 | 1.8* | x | 1.4* | x | x | x
CC(=O)NC(=S)Nc1cccc(S(=O)(=O)NC2=NCCC2)c1 | 99.5 | x | 90.7 | x | x | x
Cn1c(CNc2cccc(Cl)c2)nnc1SCC(=O)OC1CCCCC1 | 94.1 | 18.8* | 103.6 | 0.19 | 82.0 | 105.8
CCCCN1CC(O)=C(c2nc(-c3ccc(Cl)cc3)cs2)C1=N | 70.6 | 94.7 | 89.0 | -0.53 | 103.0 | 94.3
CCOC(=O)C1=C(NC(=O)c2ccc(Br)o2)Nc2ccccc2N=C1 | 107.6 | 91.8 | 83.0 | -0.34 | 82.5 | 31.2*
NC(=S)N/N=C/c1ccccc1OCCSc1ccc(Cl)cc1 | 42.7 | x | 29.3 | x | x | x
O=C(Nc1ccccc1)Nc1cccc(Cl)c1 | 76.8 | 89.6 | 89.3 | -0.89 | 101.7 | 82.9
SMILES | PTEN del growth | HUVEC prolif 384 | HCT116 bCat-KO | Pyk2 oligo antag | Fibroblast inh | H69AR growth 86K
Cc1cccc(NS(=O)(=O)c2ccc3c(c2)Cc2cc(S(=O)(=O)Nc4cccc(C)c4C)ccc2-3)c1C | 6.1 | x | 29.6 | 0.17 | x | x
Cc1noc(C)c1CSc1nc2ccccc2n1C | 94.0 | 93.4 | 92.9 | 0.37 | 99.5 | 75.7
CSc1nnc(-c2sc3cc(C(F)(F)F)cnc3c2-c2ccccc2)n1C | 27.2 | 64.9 | 21.4 | -3.1* | 60.0 | 25.0*
COc1ccccc1Cn1c(=O)c2ccccc2n2c(SCc3csc(C)n3)nnc12 | 88.0 | 93.2 | 89.9 | -0.66 | 103.3 | 98.6
COc1ccc(-c2nnnn2-c2ccccc2OC)cc1 | 42.1 | 72.0 | 43.5 | -0.94 | 82.4 | 21.6*
CCOC(=O)Cc1csc(NC(=O)c2ccc(Cl)nc2)n1 | 53.3 | 82.8 | 60.6 | 0.17 | 96.3 | 28.7*
CCOC(=O)Cc1c(C)nc2cc(-c3ccc(C(C)(C)C)cc3)[nH]n2c1=O | 88.6 | 64.2 | 81.0 | 1 | 54.8 | 37.3*
CCOc1cc(/C=N\NC(=O)Cn2nc([N+](=O)[O-])cc2C)ccc1OCc1cccc2ccccc12 | 50.1 | 44.1 | 58.6 | 0.68 | 101.6 | 16.4*
Cc1c(CCOC(=O)CC23CC4CC(CC(C4)C2)C3)sc[n+]1CC(=O)c1ccc(Br)cc1 | 7.5 | 2.2* | 4.8* | 1.03 | 26.4* | 1.3*
Cc1cccc(NS(=O)(=O)c2cc(C(=O)OCC(=O)Nc3cc(C)on3)ccc2C)c1 | 92.7 | x | 96.3 | -3.35* | x | x
COC(=O)C1=C(C)OC(N)=C(C#N)C1c1cccnc1 (stereo not drawn) | 115.4 | 82.8 | 99.1 | 0.22 | 101.9 | 97.5
Cc1ccc2nc(NC3=NCN(Cc4ccco4)CN3)nc(C)c2c1 | x | 86.8 | x | x | 79.3 | 59.4
CC(=O)n1cc(Nc2ccccc2C(=O)O)c2ccccc21 | 83.9 | 105.2 | 93.8 | 1.02 | 100.9 | 54.0
C#CCN1C(=O)C(O)(CC(=O)c2cccc(OC)c2)c2ccccc21 (stereo not drawn) | 19.3 | 92.9 | 33.8 | -0.36 | 101.6 | 19.9*
CCOC(=O)COc1ccc(S(=O)(=O)N2CCc3ccccc3C2)cc1 | 87.8 | 6.2* | 87.0 | -0.2 | 61.3 | 92.3
COc1ccc(OC)c(Nc2nc3nonc3nc2N2CCCC(C)C2)c1 (stereo not drawn) | 95.0 | x | 96.4 | x | x | x
CCCCc1nc2sc3c(SCC(=O)NCc4ccco4)ncnc3c2c2c1CCC2 | 36.2 | 56.5 | 14.1 | -0.21 | 46.7* | 31.8*
CC(=O)Oc1ccc2ccccc2c1C(NC(=O)Cc1ccccc1)c1ccc(Cl)cc1 (stereo not drawn) | 0.9* | x | 0.8* | -4.03* | x | x
COC(=O)C1CN(S(=O)(=O)c2ccc(C)cc2)CCN1S(=O)(=O)c1ccc(C)cc1 (stereo not drawn) | 85.2 | 98.0 | 96.0 | -3.69* | 95.5 | 80.0
O=C(Nc1ccccc1-c1nc2ccccc2s1)c1ccco1 | 65.1 | 46.4 | 71.4 | 0.39 | 82.8 | 37.2*
